Results gathered from unrelated publications.
Lines come from different studies, so protocols differ.
HTR2B: 5-hydroxytryptamine receptor 2B (HTR2B, Homo sapiens, UniProt P41595)
RNMT: mRNA cap guanine-N(7) methyltransferase (RNMT, Homo sapiens, UniProt O43148)
DHFR: Dihydrofolate reductase (DHFR, Homo sapiens, UniProt P00374)

SMILES	target	assay	measurement	value
N#C[C@@]12C[C@@H]1[C@@H](n1cnc3c(NC4CCCC4)nc(I)nc31)[C@H](O)[C@@H]2O	HTR2B	ligand displacement, radioligand	Ki	0.00427 µM
CC(=O)N(CC#Cc1cccc(C(N)=O)c1)C[C@H]1C[C@@H](n2ccc3c(Cl)ncnc32)[C@H](O)[C@@H]1O	RNMT	binding, MST	Kd	> 300 µM
CCc1oc2c([C@H](CO)N(CC)CC)cccc2c1C	Lysophosphatidic acid receptor 1 (LPAR1, Homo sapiens, UniProt Q92633)	G protein activation, agonist	EC50	0.0012 µM
Cc1ccc(F)c(O)c1CN1CCN(C2CCCC2O)CC1 (stereo not shown)	HTR2B	calcium signal, antagonist	IC50	0.134 µM
Cc1ccc(NC(=S)NN=Cc2ccc(N3CCCCC3)cc2)cc1	DHFR	enzyme activity, inhibitor	IC50	28.5 µM
O=C(c1cc(C2CCNC2)[nH]n1)N1CCC(c2cccc(Cl)c2)C1 (stereo not shown)	HTR2B	calcium signal, antagonist	IC50	16.5 µM
COc1cccc(NC(=S)NN=Cc2ccc(N3CCCCC3)cc2)c1	DHFR	enzyme activity, inhibitor	IC50	22.4 µM
N#C[C@@]12C[C@@H]1[C@@H](n1cnc3c(N[C@@H](C4CCC4)C4CC4)nc(I)nc31)[C@H](O)[C@@H]2O	5-hydroxytryptamine receptor 2C (HTR2C, Homo sapiens, UniProt P28335)	calcium signal, antagonist	Kb	0.00339 µM
NC(=O)c1cccc(C#CCN(CC[C@H](N)C(=O)O)C[C@H]2O[C@@H](n3cnc4c(N)ncnc43)[C@H](O)[C@@H]2O)c1	RNMT	binding, MST	Kd	35.7 µM
O=C(O)C1=CC(=C(c2ccc(O)c(C(=O)O)c2)c2ccc(O)c(C(=O)O)c2)C=CC1=O	Guanine nucleotide-binding protein G(i) subunit alpha-3 (GNAI3, Homo sapiens, UniProt P08754)	binding, BLI	Kd	~1.6 µM
